# How the values were obtained:
# P388/VCR [1] = assay: Antitumor activity against mouse P388/VCR cells allografted in CD2F1 mouse assessed as increase in host lifespan at 1.08 mg/kg, ip administered on days 1, 5 and 9; format: functional; details: route intraperitoneal
# In short: (§1)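 Groups of eight male CD2F1 mice bearing P388 leukemia, run at NCI. Sulfate salts given ip on days 1, 5 and 9. Read-out is percent increase in lifespan.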
# [2] = Antitumor activity against mouse Gardner lymphosarcoma allografted in C3H mouse assessed as tumor growth inhibition at 0.10 mg/kg, ip administered daily for 8 to 10 days; format: functional; details: route intraperitoneal, read-out: TGI
# In short: (§2)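 Gardner lymphosarcoma in C3H mice; sulfate salts unless noted, given ip daily for 8–10 days, treatment starting 8 days after tumor implantation. Tumor growth inhibition scored as –, 0–25%; +, 26–50%; ++, 51–75%; +++, 76–100%; T, lethal to ≥5 of 10 animals per group. Average of one or more tests.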
# [3] = Antitumor activity against mouse P1534 cells allografted in DBA2 mouse assessed as tumor growth inhibition at 0.25 mg/kg, ip administered daily for 8 to 10 days; format: functional; details: route intraperitoneal, read-out: TGI
# In short: (§3)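 P1534(J) leukemia implanted sc in DBA2 mice; sulfate salts dosed ip daily for 8–10 days. Growth inhibition scored –, 0–25%; +, 26–50%; ++, 51–75%; +++, 76–100%; T, lethal to ≥5 of 10 animals per group. Average of one or more tests.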
# P388/VCR [4] = assay: Antitumor activity against mouse P388/VCR cells allografted in B6D2F1 mouse assessed as increase in host lifespan at 0.90 mg/kg, ip administered on days 1, 5 and 9; format: functional; details: dose 0.9 mg/kg; route intraperitoneal
# In short: (§4)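 P388/VCR leukemia in groups of 10 B6D2F1 mice, run at Lilly using the cell strain received from NCI. Sulfate salts given ip on days 1, 5 and 9. Read-out is percent increase in lifespan.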
# P388/S [5] = assay: Antitumor activity against mouse P388/S cells allografted in CD2F1 mouse assessed as increase in host lifespan at 0.648 mg/kg, ip administered on days 1, 5 and 9; format: functional; details: route intraperitoneal; in short: as §1
# [6] = Antitumor activity against mouse Ridgway osteogenic sarcoma allografted in AKR mouse assessed as tumor growth inhibition at 0.05 mg/kg, ip administered daily for 8 to 10 days compound treatment commenced 8 days after tumor implantation; format: functional; details: route intraperitoneal, read-out: TGI
# Mus musculus [7] = assay: Toxicity in mouse assessed as body weight at 0.5 mg/kg, ip administered twice per week for 4 weeks, then three doses per week for 3 weeks and finally six doses per week for 2 weeks measured during 9-weeks (reference value: 18.5 +/- 0.5 gms); format: organism-based; design: dose 0.5 mg/kg, route intraperitoneal; details: in vivo, 1512 h
# P388/VCR [8] = assay: Antitumor activity against mouse P388/VCR cells allografted in B6D2F1 mouse assessed as increase in host lifespan at 0.60 mg/kg, ip administered on days 1, 5 and 9; format: functional; details: dose 0.6 mg/kg; route intraperitoneal; in short: as §4
# [9] = Antitumor activity against mouse P388/VCR/I/63 cells allografted in Dublin-CDF1 mouse assessed as day of host death at 2.0 mg/kg, ip administered on days 1, 5 and 9 (reference value: 10 days); format: functional; details: route intraperitoneal
# P388/VCR [10] = assay: Antitumor activity against mouse P388/VCR cells allografted in CD2F1 mouse assessed as increase in host lifespan at 1.80 mg/kg, ip administered on days 1, 5 and 9; format: functional; details: dose 1.8 mg/kg; route intraperitoneal
# In short: (§5)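 Groups of eight male CD2F1 mice, tested at the NCI. Compounds were given as sulfate salts, dosed in mg/kg ip on days 1, 5 and 9. Activity was read as percent increase in lifespan against the leukemia line.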
# P388/VCR [11] = assay: Antitumor activity against mouse P388/VCR cells allografted in B6D2F1 mouse assessed as increase in host lifespan at 1.20 mg/kg, ip administered on days 1, 5 and 9; format: functional; details: dose 1.2 mg/kg; route intraperitoneal; in short: as §4
# P388/S [12] = assay: Antitumor activity against mouse P388/S cells allografted in CD2F1 mouse assessed as increase in host lifespan at 1.80 mg/kg, ip administered on days 1, 5 and 9; format: functional; details: dose 1.8 mg/kg; route intraperitoneal; in short: as §5
# P388/S [13] = assay: Antitumor activity against mouse P388/S cells allografted in CD2F1 mouse assessed as increase in host lifespan at 1.08 mg/kg, ip administered on days 1, 5 and 9; format: functional; details: route intraperitoneal; in short: as §1
# [14] = Antitumor activity against mouse Gardner lymphosarcoma allografted in C3H mouse assessed as tumor growth inhibition at 0.30 mg/kg, ip administered daily for 8 to 10 days; format: functional; details: route intraperitoneal, read-out: TGI; in short: as §2
# [15] = Toxicity in iv dosed mouse assessed as lethality; format: organism-based; details: in vivo
# CHO [16] = assay: Mitotic arrest in CHO cells assessed as increase in cell accumulation at 0.02 ug/ml; format: functional, Cricetulus griseus
# In short: (§6)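 Chinese hamster ovary cells in tissue culture, scored for mitotic arrest as increase in cells in mitotic arrest over control: +++, 40–50%; ++, 15–40%; +, 10–15%; ±, 7–10%; –, 3–7%. Cytotoxicity noted separately.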
# P388/VCR [17] = assay: Antitumor activity against mouse P388/VCR cells allografted in CD2F1 mouse assessed as increase in host lifespan at 0.648 mg/kg, ip administered on days 1, 5 and 9; format: functional; details: route intraperitoneal; in short: as §1
# Mus musculus [18] = assay: Toxicity in CD2F1 mouse allografted with mouse P388/VCR cells at 3.00 mg/kg, ip administered on days 1, 5 and 9; format: organism-based; design: dose 3 mg/kg, route intraperitoneal; details: in vivo
# [19] = Antitumor activity against mouse P1534 cells allografted in DBA2 mouse assessed as tumor growth inhibition at 0.30 mg/kg, ip administered daily for 8 to 10 days; format: functional; details: route intraperitoneal, read-out: TGI; in short: as §3
# B16 [20] = assay: Antitumor activity against mouse B16 cells allografted in C57BL/6 mouse assessed as prolongation of host survival at 0.60 mg/kg, ip administered on days 1,5 and 9; format: functional; details: route intraperitoneal
# In short: (§7)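 B16 melanoma cells (10⁶ inoculum) implanted ip in C57BL/6 mice; groups of 10. Sulfate salts unless noted, given ip on days 1, 5 and 9. Single test. Survival prolongation is expressed as percent versus controls, with survivors counted on day 60. Toxic means deaths of ≥5 of 10 animals before the first control death.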
# B16 [21] = assay: Antitumor activity against mouse B16 cells allografted in C57BL/6 mouse assessed as prolongation of host survival at 0.90 mg/kg, ip administered on days 1,5 and 9; format: functional; details: route intraperitoneal; in short: as §7
# [22] = Antitumor activity against mouse Ridgway osteogenic sarcoma allografted in AKR mouse assessed as tumor growth inhibition at 0.30 mg/kg, ip administered daily for 8 to 10 days compound treatment commenced 8 days after tumor implantation; format: functional; details: route intraperitoneal, read-out: TGI
# B16 [23] = assay: Antitumor activity against mouse B16 cells allografted in C57BL/6 mouse assessed as prolongation of host survival at 1.20 mg/kg, ip administered on days 1,5 and 9; format: functional; details: route intraperitoneal; in short: as §7
# [24] = Antitumor activity against mouse Gardner lymphosarcoma allografted in C3H mouse assessed as tumor growth inhibition at 0.20 mg/kg, ip administered daily for 8 to 10 days; format: functional; details: route intraperitoneal, read-out: TGI; in short: as §2
# Mus musculus [25] = assay: Toxicity in CD2F1 mouse allografted with mouse P388/S cells at 3.00 mg/kg, ip administered on days 1, 5 and 9; format: organism-based; design: dose 3 mg/kg, route intraperitoneal; details: in vivo
# [26] = Antitumor activity against mouse P1534 cells allografted in DBA2 mouse assessed as tumor growth inhibition at 0.20 mg/kg, ip administered daily for 8 to 10 days; format: functional; details: route intraperitoneal, read-out: TGI; in short: as §3
# Mus musculus [27] = assay: Toxicity in C3H mouse allografted with mouse Gardner lymphosarcoma assessed as lethality at 0.5 mg/kg, ip administered daily for 8 to 10 days; format: organism-based; design: dose 0.5 mg/kg, route intraperitoneal; details: in vivo
# In short: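 Tumor-bearing mice given sulfate salts ip daily for 8–10 days; values are the average of one or more tests. Toxic means lethal to ≥5 of 10 animals per group.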
# Mus musculus [28] = assay: Toxicity in DBA2 mouse allografted with mouse P1534 cells at 0.40 mg/kg, ip administered daily for 8 to 10 days; format: organism-based; design: dose 0.4 mg/kg, route intraperitoneal; details: in vivo, 0.4 mg/kg; in short: as §3
# [29] = Antitumor activity against mouse Ridgway osteogenic sarcoma allografted in AKR mouse assessed as tumor growth inhibition at 0.10 mg/kg, ip administered daily for 8 to 10 days compound treatment commenced 8 days after tumor implantation; format: functional; details: route intraperitoneal, read-out: TGI
# [30] = Antitumor activity against mouse P388/VCR/I/63 cells allografted in Dublin-CDF1 mouse assessed as increase in host lifespan at 2.0 mg/kg, ip administered on days 1, 5 and 9; format: functional; details: route intraperitoneal
# [31] = Antitumor activity against mouse Ridgway osteogenic sarcoma allografted in AKR mouse assessed as tumor growth inhibition at 0.20 mg/kg, ip administered daily for 8 to 10 days compound treatment commenced 8 days after tumor implantation; format: functional; details: route intraperitoneal, read-out: TGI
# [32] = Antitumor activity against mouse Ridgway osteogenic sarcoma allografted in AKR mouse assessed as tumor growth inhibition at 0.40 mg/kg, ip administered daily for 8 to 10 days compound treatment commenced 8 days after tumor implantation; format: functional; details: route intraperitoneal, read-out: TGI
# [33] = Antitumor activity against mouse Gardner lymphosarcoma allografted in C3H mouse assessed as tumor growth inhibition at 0.05 mg/kg, ip administered daily for 8 to 10 days; format: functional; details: route intraperitoneal, read-out: TGI; in short: as §2
# [34] = Antitumor activity against mouse Gardner lymphosarcoma allografted in C3H mouse assessed as tumor growth inhibition at 0.40 mg/kg, ip administered daily for 8 to 10 days; format: functional; details: route intraperitoneal, read-out: TGI; in short: as §2
# CHO [35] = assay: Mitotic arrest in CHO cells assessed as increase in cell accumulation at 0.002 ug/ml; format: functional, Cricetulus griseus; in short: as §6
compound,measurement,setting,value
CC[C@]1(O)C[C@@H]2CN(CCc3c([nH]c4ccccc34)[C@@](C(=O)OC)(c3cc4c(cc3OC)N(C)[C@H]3[C@@](O)(C(N)=O)[C@H](O)[C@]5(CC)C=CCN6CC[C@]43[C@@H]65)C2)C1.O=S(=O)(O)O [VINDESINE SULFATE],Activity,P388/VCR [1],0%
same,inhibition in vivo at 0.1 mg/kg,[2],51%
same,inhibition in vivo at 0.25 mg/kg,[3],76%
same,Activity,P388/VCR [4],5%
same,Activity,P388/S [5],96%
same,inhibition in vivo at 0.05 mg/kg,[6],0%
same,Activity,Mus musculus [7],34.9 g
same,Activity,P388/VCR [8],0%
same,Activity,[9],20 days
same,Activity,P388/VCR [10],-8%
same,Activity,P388/VCR [11],3%
same,Activity,P388/S [12],138%
same,Activity,P388/S [13],129%
same,inhibition in vivo at 0.3 mg/kg,[14],76%
same,LD50,[15],6.3 mg/kg
same,Activity,CHO [16],15%
same,Activity,P388/VCR [17],4%
same,Activity,Mus musculus [18],Toxic
same,inhibition in vivo at 0.3 mg/kg,[19],76%
same,survival at 0.6 mg/kg,B16 [20],117%
same,survival at 0.9 mg/kg,B16 [21],144%
same,inhibition in vivo at 0.3 mg/kg,[22],76%
same,survival at 1.2 mg/kg,B16 [23],155%
same,inhibition in vivo at 0.2 mg/kg,[24],76%
same,Activity,Mus musculus [25],Toxic
same,inhibition in vivo at 0.2 mg/kg,[26],51%
same,Activity,Mus musculus [27],Toxic
same,Activity,Mus musculus [28],Toxic
same,inhibition in vivo at 0.1 mg/kg,[29],0%
same,Activity,[30],100%
same,inhibition in vivo at 0.2 mg/kg,[31],51%
same,inhibition in vivo at 0.4 mg/kg,[32],76%
same,inhibition in vivo at 0.05 mg/kg,[33],0%
same,inhibition in vivo at 0.4 mg/kg,[34],76%
same,Activity,CHO [35],10%
